Laboratory results: ChEMBL document CHEMBL3414471 (J Med Chem, 2015)
Calls of active or inactive are those of the source. No cut-off for these calls is given here.

Legend:
hERG (KCNH2) [1] = biological target: T1, hERG (KCNH2) (Homo sapiens, UniProt Q12809); test: Inhibition of human ERG channel expressed in CHO cells at 3.3 uM by patch clamp method; assay type: cell-based; conditions: CHO cells expressing human ERG channel
Summary of the method: (§1)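 hERG current recorded in CHO cells by automated patch clamp; percent inhibition at 0.37, 1.1, 3.3, 10 and 30 µM.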

CYP2D6 = CYP2D6 (Homo sapiens, UniProt P10635); test: Inhibition of human CYP2D6 using dextromethorphan as substrate at 10 uM; assay type: ADME; conditions: probe dextromethorphan
hERG (KCNH2) [2] = biological target: T1, hERG (KCNH2); test: (§2) Inhibition of human ERG channel expressed in CHO cells at […] by patch clamp method; assay type: cell-based; conditions: CHO cells expressing human ERG channel
CYP3A4 = CYP3A4 (Homo sapiens, UniProt P08684); test: Inhibition of human CYP3A4 using midazolam as substrate at 10 uM; assay type: ADME; conditions: probe midazolam
Summary of the method: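 Human liver microsomes with test compound at 10 µM; percent inhibition determined using bupropion (2B6), dextromethorphan (2D6) or midazolam (3A/3A4) as probe substrates.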

[3] = biological target: T2, 5-hydroxytryptamine receptor 2A (Homo sapiens, UniProt P28223); test: Agonist activity at human 5-HT2A receptor expressed in HEK293 cells assessed as calcium flux by FLIPR assay; assay type: functional, cell-based
Mus musculus = test: Antipsychotic activity in C57BL/6J mouse assessed as reduction of amphetamine-induced locomotor activity at 10 to 20 mg/kg, ip administered 15 mins prior to amphetamine challenge measured for 105 mins by open field test relative to vehicle-treated control; assay type: functional, organism-based
CYP2C19 = CYP2C19 (Homo sapiens, UniProt P33261); test: Inhibition of human CYP2C19 using omeprazole as substrate at 10 uM; assay type: ADME; conditions: probe omeprazole
hERG (KCNH2) [4] = biological target: T1, hERG (KCNH2); test: Inhibition of human ERG channel expressed in CHO cells at 30 uM by patch clamp method; assay type: cell-based; conditions: CHO cells expressing human ERG channel; summary of the method: as §1
[5] = biological target: Voltage-gated inwardly rectifying potassium channel KCNH2 (Homo sapiens, UniProt Q12809); test: Inhibition of human ERG channel expressed in CHO cells by patch clamp method; assay type: cell-based; conditions: human, cho
[6] = biological target: T3, 5-hydroxytryptamine receptor 2C (Homo sapiens, UniProt P28335); test: Agonist activity at human 5-HT2C receptor expressed in HEK293 cells assessed as calcium flux by FLIPR assay; assay type: functional, cell-based
T3 sequence (P28335 whole entry): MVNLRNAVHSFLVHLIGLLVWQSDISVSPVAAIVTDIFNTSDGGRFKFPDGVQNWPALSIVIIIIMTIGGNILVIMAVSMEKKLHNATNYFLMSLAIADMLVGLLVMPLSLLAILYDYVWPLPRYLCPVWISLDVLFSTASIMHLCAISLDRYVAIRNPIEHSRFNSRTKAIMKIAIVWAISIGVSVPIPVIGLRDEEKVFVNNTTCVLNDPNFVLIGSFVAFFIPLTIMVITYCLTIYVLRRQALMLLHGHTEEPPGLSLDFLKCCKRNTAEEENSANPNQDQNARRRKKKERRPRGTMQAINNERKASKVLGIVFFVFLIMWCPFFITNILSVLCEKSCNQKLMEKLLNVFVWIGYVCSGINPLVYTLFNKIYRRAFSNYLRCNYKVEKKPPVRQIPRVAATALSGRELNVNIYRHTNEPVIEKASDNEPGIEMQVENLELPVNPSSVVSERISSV

Homo sapiens = species: Homo sapiens; test: Selectivity ratio of EC50 for human 5-HT2A receptor to EC50 for human 5HT2C receptor
CYP2C9 = CYP2C9 (Homo sapiens, UniProt P11712); test: Inhibition of human CYP2C9 using diclofenac as substrate at 10 uM; assay type: ADME; conditions: probe diclofenac
hERG (KCNH2) [7] = biological target: T1, hERG (KCNH2); test: as §2; assay type: cell-based; conditions: CHO cells expressing human ERG channel; remark: listed apart in the source
[8] = biological target: Alpha-2A adrenergic receptor (Homo sapiens, UniProt P08913); test: Binding affinity to adrenergic alpha-2A receptor (unknown origin)
hERG (KCNH2) [9] = biological target: T1, hERG (KCNH2); test: Inhibition of human ERG channel expressed in CHO cells at 10 uM by patch clamp method; assay type: cell-based; conditions: CHO cells expressing human ERG channel; summary of the method: as §1
CYP2B6 = biological target: T4, CYP2B6 (Homo sapiens, UniProt P20813); test: Inhibition of human CYP2B6 using bupropion as substrate at 10 uM; assay type: ADME; conditions: probe bupropion
T4 sequence (P20813 whole entry): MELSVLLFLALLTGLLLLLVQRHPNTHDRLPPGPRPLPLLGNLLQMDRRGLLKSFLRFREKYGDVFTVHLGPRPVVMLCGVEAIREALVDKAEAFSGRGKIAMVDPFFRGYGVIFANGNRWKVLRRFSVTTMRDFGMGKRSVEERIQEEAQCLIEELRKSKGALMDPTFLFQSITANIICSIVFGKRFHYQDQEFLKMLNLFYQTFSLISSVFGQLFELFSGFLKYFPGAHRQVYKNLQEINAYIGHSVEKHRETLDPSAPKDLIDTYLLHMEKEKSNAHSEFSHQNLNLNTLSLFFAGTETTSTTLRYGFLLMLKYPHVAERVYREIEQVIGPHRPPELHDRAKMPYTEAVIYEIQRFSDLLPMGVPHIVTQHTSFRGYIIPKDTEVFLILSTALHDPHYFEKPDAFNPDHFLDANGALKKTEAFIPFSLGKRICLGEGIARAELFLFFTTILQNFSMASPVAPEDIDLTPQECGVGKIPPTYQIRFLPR

[10] = biological target: T5, 5-hydroxytryptamine receptor 2C (Homo sapiens) (UniProt P28335); test: Agonist activity at human 5-HT2C receptor expressed in HEK293 cells assessed as calcium flux by FLIPR assay relative to 5-HT; assay type: functional, cell-based
T5 sequence (whole entry): T3 sequence (P28335 whole entry)
Summary of the method: (§3)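 Flp-In-293 cells stably expressing human 5-HT2A, 5-HT2B or 5-HT2C-INI; grown 24–48 h in DMEM/10% dialyzed FBS, plated on poly-L-Lys at 12000 cells/well in 1% dialyzed FBS for 24 h. Loaded 1 h at 37 °C with calcium dye in HBSS, 20 mM Hepes pH 7.40, 2.5 mM probenecid.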

[11] = biological target: T2, 5-hydroxytryptamine receptor 2A; test: Agonist activity at human 5-HT2A receptor expressed in HEK293 cells assessed as calcium flux by FLIPR assay relative to 5-HT; assay type: functional, cell-based; summary of the method: as §3
[12] = biological target: 5-hydroxytryptamine receptor 2B (Homo sapiens, UniProt P41595); test: Agonist activity at human 5-HT2B receptor expressed in HEK293 cells assessed as calcium flux at 10 uM by FLIPR assay; assay type: functional, cell-based
Summary of the method: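 Flp-In-293 cells stably expressing human 5-HT2A, 5-HT2B or 5-HT2C-INI, grown in DMEM with 10% dialyzed FBS, then plated for 24 h in 1% dialyzed FBS. Cells were loaded 1 h at 37 °C with calcium dye in Hepes-buffered HBSS, pH 7.40, containing 2.5 mM probenecid. FLIPR read 10 s baseline, then 120 s after drug addition.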

T1 sequence (Q12809 whole entry): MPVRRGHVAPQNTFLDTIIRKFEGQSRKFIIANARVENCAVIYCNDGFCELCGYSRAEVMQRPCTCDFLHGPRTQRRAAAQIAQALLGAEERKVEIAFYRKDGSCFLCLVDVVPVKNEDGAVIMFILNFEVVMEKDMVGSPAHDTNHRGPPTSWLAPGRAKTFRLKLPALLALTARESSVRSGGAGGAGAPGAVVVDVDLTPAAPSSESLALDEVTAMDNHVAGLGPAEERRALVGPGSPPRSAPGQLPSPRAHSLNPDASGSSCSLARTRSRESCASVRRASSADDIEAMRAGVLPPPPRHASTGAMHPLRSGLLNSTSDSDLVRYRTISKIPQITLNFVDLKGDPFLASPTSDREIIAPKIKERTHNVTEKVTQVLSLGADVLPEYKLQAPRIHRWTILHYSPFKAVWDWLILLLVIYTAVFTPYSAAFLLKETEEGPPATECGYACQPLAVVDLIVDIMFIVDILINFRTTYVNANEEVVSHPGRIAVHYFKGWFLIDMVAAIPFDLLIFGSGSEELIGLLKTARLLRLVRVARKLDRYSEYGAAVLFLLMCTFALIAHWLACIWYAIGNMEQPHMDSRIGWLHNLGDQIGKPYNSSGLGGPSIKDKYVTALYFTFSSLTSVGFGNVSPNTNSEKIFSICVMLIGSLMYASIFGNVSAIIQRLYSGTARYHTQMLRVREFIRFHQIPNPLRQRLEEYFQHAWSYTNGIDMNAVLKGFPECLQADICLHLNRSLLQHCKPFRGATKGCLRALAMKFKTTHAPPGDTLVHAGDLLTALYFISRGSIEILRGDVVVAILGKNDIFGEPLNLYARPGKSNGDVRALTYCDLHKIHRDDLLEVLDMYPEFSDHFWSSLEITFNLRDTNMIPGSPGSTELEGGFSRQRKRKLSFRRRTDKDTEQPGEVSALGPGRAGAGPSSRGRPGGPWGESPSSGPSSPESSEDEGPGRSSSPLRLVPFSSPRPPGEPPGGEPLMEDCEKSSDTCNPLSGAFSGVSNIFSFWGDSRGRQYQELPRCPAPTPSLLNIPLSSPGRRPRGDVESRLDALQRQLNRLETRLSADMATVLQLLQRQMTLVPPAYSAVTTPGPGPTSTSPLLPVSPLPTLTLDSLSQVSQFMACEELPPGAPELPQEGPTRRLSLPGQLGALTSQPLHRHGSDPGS
T2 sequence (P28223 whole entry): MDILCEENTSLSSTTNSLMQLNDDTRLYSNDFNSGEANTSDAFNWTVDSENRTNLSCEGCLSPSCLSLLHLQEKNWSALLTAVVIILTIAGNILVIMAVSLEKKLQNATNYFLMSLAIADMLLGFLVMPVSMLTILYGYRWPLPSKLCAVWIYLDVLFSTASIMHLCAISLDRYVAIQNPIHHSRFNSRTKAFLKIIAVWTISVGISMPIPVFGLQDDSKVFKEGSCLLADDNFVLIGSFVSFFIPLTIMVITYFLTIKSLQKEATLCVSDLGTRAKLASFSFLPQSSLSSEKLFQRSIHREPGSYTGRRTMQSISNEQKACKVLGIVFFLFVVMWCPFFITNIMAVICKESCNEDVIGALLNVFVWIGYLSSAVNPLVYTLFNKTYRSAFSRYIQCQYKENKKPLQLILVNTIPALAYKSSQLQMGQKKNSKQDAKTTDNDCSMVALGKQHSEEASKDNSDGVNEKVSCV
Sequence of CYP2C19 (P33261 whole entry): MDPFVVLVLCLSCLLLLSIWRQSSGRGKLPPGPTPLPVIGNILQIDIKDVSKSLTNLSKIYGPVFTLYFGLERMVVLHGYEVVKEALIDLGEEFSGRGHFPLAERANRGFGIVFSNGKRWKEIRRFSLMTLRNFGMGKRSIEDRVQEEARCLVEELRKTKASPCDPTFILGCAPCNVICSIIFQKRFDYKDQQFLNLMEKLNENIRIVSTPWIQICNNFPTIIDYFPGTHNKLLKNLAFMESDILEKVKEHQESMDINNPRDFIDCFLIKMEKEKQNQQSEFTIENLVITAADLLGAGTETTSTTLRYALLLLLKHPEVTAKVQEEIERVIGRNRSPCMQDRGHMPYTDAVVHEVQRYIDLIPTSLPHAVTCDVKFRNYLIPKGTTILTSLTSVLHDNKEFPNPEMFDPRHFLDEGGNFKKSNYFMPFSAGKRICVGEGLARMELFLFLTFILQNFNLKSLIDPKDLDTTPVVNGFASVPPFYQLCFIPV
Sequence of Voltage-gated inwardly rectifying potassium channel KCNH2 (Q12809 whole entry): as the sequence (Q12809 whole entry) above
Sequence of CYP2C9 (P11712 whole entry): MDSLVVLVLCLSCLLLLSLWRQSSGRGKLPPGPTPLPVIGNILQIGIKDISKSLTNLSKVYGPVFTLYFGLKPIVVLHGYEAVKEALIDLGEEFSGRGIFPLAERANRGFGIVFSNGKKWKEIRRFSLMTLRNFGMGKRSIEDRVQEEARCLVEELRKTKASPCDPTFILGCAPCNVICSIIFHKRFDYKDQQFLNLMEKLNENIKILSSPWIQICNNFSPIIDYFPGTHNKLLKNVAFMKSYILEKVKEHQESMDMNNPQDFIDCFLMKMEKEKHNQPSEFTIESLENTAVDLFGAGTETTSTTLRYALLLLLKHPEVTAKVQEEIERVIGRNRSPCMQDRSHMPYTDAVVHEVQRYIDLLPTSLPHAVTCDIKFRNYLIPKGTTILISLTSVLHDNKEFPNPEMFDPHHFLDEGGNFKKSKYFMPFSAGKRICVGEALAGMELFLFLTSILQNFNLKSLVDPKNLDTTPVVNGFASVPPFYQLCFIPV
Sequence of Alpha-2A adrenergic receptor (P08913 whole entry): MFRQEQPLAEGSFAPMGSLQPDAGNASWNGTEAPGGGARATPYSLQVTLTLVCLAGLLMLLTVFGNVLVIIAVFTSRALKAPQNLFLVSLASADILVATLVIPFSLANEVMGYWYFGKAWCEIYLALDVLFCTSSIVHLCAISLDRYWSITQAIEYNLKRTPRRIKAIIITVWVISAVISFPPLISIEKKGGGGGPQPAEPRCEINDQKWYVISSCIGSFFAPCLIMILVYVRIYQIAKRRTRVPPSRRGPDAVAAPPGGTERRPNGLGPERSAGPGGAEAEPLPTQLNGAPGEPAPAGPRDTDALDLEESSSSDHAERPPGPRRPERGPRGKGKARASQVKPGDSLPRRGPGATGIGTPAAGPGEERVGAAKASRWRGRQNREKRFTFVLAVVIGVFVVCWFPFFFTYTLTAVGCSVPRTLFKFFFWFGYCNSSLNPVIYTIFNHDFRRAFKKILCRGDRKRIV
Sequence of CYP3A4 (P08684 whole entry): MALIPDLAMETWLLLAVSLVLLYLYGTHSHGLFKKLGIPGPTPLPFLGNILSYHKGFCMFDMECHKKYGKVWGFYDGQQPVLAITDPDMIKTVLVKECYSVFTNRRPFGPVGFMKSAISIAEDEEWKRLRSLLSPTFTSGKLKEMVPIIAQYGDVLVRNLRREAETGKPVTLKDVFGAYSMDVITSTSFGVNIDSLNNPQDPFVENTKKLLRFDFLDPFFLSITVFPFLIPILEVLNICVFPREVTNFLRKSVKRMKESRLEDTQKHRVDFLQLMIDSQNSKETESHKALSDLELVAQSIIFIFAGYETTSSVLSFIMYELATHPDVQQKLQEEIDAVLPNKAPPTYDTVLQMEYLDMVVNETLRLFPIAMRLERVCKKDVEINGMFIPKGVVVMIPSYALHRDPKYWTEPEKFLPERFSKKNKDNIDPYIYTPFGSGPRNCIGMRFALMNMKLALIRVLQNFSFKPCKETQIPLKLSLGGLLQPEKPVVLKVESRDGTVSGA

For `Cl.NC[C@H]1C[C@@H]1c1cc(F)ccc1OCCF`, the inhibition at 3.3 µM (hERG (KCNH2) [1]) was 15%, the inhibition at 10 µM (CYP2D6) was 24% and the inhibition at […] (hERG (KCNH2) [2]) was 6%. For the same compound, the inhibition at 10 µM (CYP3A4) was 10%, the EC50 [3] was 359 nM and the Activity (Mus musculus) was “Active”. For the same compound, the inhibition at 10 µM (CYP2C19) was 26%, the inhibition at 30 µM (hERG (KCNH2) [4]) was 35% and the “inhibition (INH)” value [5] was “Dose-dependent effect”. The EC50 [6] was 3.4 nM, the Ratio EC50 (Homo sapiens) was > 100 and the inhibition at 10 µM (CYP2C9) was 16%. The inhibition at […] (hERG (KCNH2) [7]) was 11%, the Ki [8] was < 1000 nM and the inhibition at 10 µM (hERG (KCNH2) [9]) was 25%. For the same compound, the inhibition at 10 µM (CYP2B6) was 6%, the Emax [10] was 89% and the Emax [11] was 76%. For the same compound, the Activity [12] was “inactive”.
